Legend:
Type in all cases: cell-based
[1] = target: CaV1.3 LTCCs expressed in HEK293 cells (Rattus norvegicus, UniProt P27732); test: Automated planar whole-cell patch-clamp recording, CaV1.3; details: HEK293, read-out: % Inhibition (10 μM) CaV1.3
Procedure, shortened: (§1)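 HEK293 lines stably expressing the channel plus Kir2.1, grown in DMEM/10% FBS at 37 °C, 5% CO2, moved to 28 °C the day before. Automated whole-cell recording at room temperature; bath (mM) 120 NaCl, 20 CsCl, 10 BaCl2, pH 7.4; CsF-based internal. Current read at 0 mV, 250 ms into step from −60 mV, before and after compound or vehicle; only CdCl2 (5 mM)-sensitive current analysed, no leak subtraction.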

[2] = target: CaV1.2 LTCCs expressed in HEK293 cells (Homo sapiens, UniProt Q13936); test: Automated planar whole-cell patch-clamp recording, CaV1.2
Procedure, shortened: as §1

[3] = target: CaV1.2 L-type calcium channel (Homo sapiens, UniProt Q13936); test: as above; details: pH 7.4
Procedure, shortened: as §1

Chain of CaV1.2 L-type calcium channel (Q13936 whole entry): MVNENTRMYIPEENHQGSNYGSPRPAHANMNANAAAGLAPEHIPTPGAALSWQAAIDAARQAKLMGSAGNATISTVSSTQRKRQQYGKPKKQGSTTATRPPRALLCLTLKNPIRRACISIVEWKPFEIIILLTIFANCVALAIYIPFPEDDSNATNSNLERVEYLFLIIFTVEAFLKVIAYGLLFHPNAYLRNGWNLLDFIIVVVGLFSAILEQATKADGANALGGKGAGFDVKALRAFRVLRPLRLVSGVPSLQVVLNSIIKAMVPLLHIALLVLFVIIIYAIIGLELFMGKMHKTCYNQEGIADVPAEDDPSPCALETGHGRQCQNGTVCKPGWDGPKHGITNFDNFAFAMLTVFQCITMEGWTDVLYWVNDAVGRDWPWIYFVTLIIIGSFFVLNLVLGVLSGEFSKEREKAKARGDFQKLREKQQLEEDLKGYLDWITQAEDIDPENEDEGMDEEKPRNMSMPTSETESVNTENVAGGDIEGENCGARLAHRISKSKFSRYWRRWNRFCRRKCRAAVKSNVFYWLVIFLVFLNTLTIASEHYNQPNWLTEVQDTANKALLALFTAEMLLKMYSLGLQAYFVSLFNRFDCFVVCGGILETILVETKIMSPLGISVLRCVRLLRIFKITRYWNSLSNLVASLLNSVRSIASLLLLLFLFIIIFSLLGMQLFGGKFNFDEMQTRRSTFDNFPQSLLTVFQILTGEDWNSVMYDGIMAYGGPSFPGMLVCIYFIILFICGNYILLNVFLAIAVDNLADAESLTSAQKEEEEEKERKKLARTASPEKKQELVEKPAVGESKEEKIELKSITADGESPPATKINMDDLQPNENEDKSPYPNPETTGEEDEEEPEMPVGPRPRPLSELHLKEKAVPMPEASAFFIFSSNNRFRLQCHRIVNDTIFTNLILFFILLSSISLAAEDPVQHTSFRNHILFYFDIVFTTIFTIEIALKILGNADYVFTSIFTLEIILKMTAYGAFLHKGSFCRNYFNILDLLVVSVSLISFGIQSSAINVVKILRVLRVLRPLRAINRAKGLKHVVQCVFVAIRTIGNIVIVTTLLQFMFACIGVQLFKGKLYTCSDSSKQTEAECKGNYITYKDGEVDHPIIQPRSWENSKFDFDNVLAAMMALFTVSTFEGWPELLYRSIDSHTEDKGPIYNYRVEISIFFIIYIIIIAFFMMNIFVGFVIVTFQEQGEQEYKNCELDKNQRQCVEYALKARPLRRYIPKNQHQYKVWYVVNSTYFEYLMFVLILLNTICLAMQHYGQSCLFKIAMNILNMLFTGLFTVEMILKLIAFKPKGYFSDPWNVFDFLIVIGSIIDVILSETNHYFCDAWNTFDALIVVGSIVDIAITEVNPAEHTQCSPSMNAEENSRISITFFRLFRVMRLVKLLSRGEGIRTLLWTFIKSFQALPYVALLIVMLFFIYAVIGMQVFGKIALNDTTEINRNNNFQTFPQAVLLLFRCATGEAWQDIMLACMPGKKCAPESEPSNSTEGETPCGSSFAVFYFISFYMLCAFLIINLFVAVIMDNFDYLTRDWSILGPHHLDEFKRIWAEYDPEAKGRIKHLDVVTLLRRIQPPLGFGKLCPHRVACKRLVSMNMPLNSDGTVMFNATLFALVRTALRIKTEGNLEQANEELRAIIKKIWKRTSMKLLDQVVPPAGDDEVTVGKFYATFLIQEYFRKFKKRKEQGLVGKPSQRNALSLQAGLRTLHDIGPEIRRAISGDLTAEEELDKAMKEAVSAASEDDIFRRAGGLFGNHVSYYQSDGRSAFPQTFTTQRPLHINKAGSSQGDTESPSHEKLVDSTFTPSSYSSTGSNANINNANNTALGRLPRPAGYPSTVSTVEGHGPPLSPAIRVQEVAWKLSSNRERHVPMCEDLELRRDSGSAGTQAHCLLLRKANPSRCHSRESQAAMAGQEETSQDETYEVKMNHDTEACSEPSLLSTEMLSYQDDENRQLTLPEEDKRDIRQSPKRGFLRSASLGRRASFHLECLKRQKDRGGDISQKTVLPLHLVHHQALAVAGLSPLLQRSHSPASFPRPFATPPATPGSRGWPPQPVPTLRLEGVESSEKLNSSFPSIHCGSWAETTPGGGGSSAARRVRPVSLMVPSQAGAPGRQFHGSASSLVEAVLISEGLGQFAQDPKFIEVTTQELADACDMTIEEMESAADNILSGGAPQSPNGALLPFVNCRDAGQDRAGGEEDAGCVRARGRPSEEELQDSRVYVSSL
Chain of CaV1.2 L-type calcium channel (P54284 whole entry partner): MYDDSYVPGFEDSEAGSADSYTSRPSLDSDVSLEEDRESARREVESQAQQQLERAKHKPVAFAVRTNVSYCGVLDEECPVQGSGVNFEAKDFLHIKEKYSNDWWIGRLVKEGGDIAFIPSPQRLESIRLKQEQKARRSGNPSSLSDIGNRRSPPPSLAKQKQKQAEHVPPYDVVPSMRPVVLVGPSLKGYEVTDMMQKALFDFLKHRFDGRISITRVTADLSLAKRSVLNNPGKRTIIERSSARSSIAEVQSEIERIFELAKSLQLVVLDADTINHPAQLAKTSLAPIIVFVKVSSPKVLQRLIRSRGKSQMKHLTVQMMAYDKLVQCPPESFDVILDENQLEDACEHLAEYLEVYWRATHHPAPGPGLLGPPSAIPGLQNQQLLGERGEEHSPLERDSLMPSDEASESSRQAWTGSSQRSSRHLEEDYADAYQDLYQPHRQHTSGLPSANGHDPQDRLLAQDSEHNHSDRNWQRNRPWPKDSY
Chain of CaV1.2 L-type calcium channel (P54289 25-946 partner limits assumed): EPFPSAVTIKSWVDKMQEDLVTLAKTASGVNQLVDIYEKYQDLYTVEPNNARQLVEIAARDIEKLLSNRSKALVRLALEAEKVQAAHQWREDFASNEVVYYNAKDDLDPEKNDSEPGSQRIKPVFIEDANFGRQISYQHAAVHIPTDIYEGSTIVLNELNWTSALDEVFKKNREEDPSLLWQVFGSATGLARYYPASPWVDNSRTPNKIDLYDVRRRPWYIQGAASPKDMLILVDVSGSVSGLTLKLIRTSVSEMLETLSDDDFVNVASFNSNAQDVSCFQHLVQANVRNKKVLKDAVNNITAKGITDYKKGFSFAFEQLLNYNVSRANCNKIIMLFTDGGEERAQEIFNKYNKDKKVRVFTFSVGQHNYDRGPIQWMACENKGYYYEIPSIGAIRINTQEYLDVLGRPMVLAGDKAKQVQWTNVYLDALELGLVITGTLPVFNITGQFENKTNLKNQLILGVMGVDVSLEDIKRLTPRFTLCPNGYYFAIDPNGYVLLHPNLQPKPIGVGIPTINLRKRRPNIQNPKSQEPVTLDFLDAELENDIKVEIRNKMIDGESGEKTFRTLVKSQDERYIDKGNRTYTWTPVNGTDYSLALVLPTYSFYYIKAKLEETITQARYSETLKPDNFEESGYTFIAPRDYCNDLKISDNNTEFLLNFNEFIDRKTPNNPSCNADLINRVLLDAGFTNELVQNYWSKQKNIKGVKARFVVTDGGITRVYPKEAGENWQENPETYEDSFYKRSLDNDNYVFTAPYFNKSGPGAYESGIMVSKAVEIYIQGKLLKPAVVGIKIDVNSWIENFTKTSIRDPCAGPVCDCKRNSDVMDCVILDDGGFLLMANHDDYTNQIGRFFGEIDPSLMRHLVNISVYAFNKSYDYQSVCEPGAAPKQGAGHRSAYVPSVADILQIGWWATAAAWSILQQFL
Chain of CaV1.2 L-type calcium channel (P54289 947-1103 partner limits assumed): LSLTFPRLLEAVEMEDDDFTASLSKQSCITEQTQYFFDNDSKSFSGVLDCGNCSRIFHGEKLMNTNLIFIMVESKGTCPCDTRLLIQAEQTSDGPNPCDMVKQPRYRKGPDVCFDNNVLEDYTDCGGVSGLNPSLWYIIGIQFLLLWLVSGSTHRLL
Chain of CaV1.2 LTCCs expressed in HEK293 cells (Q13936 whole entry): as the sequence (Q13936 whole entry) above
Chain of CaV1.2 LTCCs expressed in HEK293 cells (P54284 whole entry partner): as the sequence (P54284 whole entry partner) above
Chain of CaV1.2 LTCCs expressed in HEK293 cells (P54289 25-946 partner limits assumed): as the sequence (P54289 25-946 partner limits assumed) above
Chain of CaV1.2 LTCCs expressed in HEK293 cells (P54289 947-1103 partner limits assumed): as the sequence (P54289 947-1103 partner limits assumed) above

SMILES | inhibition at 10 µM [1] | IC50 [2] | inhibition at 10 µM [3]
O=C1C(c2cccc([N+](=O)[O-])c2)C(=O)N(C2CCCC2)C(=O)N1CCCCc1cccc(Cl)c1 (centres unmarked) [14a, 1-(4-(3-Chlorophenyl)butyl)-3-cyclopentyl-5-(3-nitrophenyl)pyrimidine-2,4,6(1H,3H,5H)-trione] | 76.9% | 3.72 µM | 72.7%
O=C1C(c2cccc(C(F)(F)F)c2)C(=O)N(CCc2cccc(Cl)c2)C(=O)N1CCCc1ccc(Cl)cc1 (centres unmarked) [14b, 1-(3-Chlorophenethyl)-3-(3-(4-chlorophenyl)propyl)-5-(3-(trifluoromethyl)phenyl)pyrimidine-2,4,6(1H,3H,5H)-trione] | 95.6% | – | 98.8%
O=C1C(c2cccc(C(F)(F)F)c2)C(=O)N(CCc2cccc(Cl)c2)C(=O)N1CCCc1cccc(Cl)c1 (centres unmarked) [14c, 1-(3-Chlorophenethyl)-3-(3-(3-chlorophenyl)propyl)-5-(3-(trifluoromethyl)phenyl)pyrimidine-2,4,6(1H,3H,5H)-trione] | 97.3% | – | 99.2%
O=C1C(c2cccc(C(F)(F)F)c2)C(=O)N(CCc2cccc(Cl)c2)C(=O)N1CCCc1ccc(C(F)(F)F)cc1 (centres unmarked) [14d, 1-(3-Chlorophenethyl)-5-(3-(trifluoromethyl)phenyl)-3-(3-(4-(trifluoromethyl)phenyl)propyl)pyrimidine-2,4,6(1H,3H,5H)-trione] | 93.1% | 4.53 µM | 81.2%
O=C1C(c2cccc(C(F)(F)F)c2)C(=O)N(CCc2cccc(Cl)c2)C(=O)N1CCCCc1ccc(Cl)cc1 (centres unmarked) [14e, 1-(3-Chlorophenethyl)-3-(4-(4-chlorophenyl)butyl)-5-(3-(trifluoromethyl)phenyl)pyrimidine-2,4,6(1H,3H,5H)-trione] | 93.8% | 2.41 µM | 96.1%
O=C1C(c2cccc(C(F)(F)F)c2)C(=O)N(CCc2cccc(Cl)c2)C(=O)N1CCCCc1cccc(Cl)c1 (centres unmarked) [14f, 1-(3-Chlorophenethyl)-3-(4-(3-chlorophenyl)butyl)-5-(3-(trifluoromethyl)phenyl) pyrimidine-2,4,6(1H,3H,5H)-trione] | 79.8% | – | 100%
O=C1C(c2cccc(C(F)(F)F)c2)C(=O)N(CCc2cccc(Cl)c2)C(=O)N1CCCCc1ccc(C(F)(F)F)cc1 (centres unmarked) [14g, 1-(3-Chlorophenethyl)-5-(3-(trifluoromethyl)phenyl)-3-(4-(4-(trifluoromethyl)phenyl)butyl)pyrimidine-2,4,6(1H,3H,5H)-trione] | 82.8% | – | 88.2%
